The text below walks through data of ChEMBL document CHEMBL4002637, “Synthesis, characterization, in vitro SAR and in vivo evaluation of N,N'bisnaphthylmethyl 2-alkyl substituted imidazolium salts against NSCLC” (Bioorg Med Chem Lett, 2017).

Activity calls are given as the source filed them. No cut-off for these calls is given here.

The subject of assay [1] is NCI-H460. Briefly: Antiproliferative activity against human NCI-H460 cells using 1% DMSO/water compound formulation after 72 hrs by MTT assay. The class given is functional, cell-based. The settings on record: NCI-H460, 72 h. The gist of the method: (§1)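 MTT anti-proliferation on NSCLC lines. Compounds dissolved in DMSO, diluted with water to 1% DMSO, then into growth medium (max 0.032% DMSO on cells); or dissolved in 10% (w/v) 2-HPβCD in water, then diluted (max 0.008% w/w 2-HPβCD in wells; vehicle controls at 0.008%). IC50 = concentration giving 50% loss of viability versus control cells. Cisplatin dissolved in water with stirring.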
In general terms: Tetrazolium assays rely on reduction of a dye to a coloured formazan, in cell work by metabolically active cells.

In assay [2] the test system is A549. Description: Antiproliferative activity against human A549 cells using 1% DMSO/water compound formulation after 72 hrs by MTT assay. The class given is functional, cell-based. The settings on record: A549, 72 h. The gist of the method:
as §1

Assay [3] deals with A549. Description: Growth inhibition of human A549 cells assessed as cell growth at 10 uM after 24 hrs by SRB assay relative to control. Type of assay: functional. The settings on record: A549, 24 h, read-out: Activity. The gist of the method: (§2)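 NCI DTP one-dose screen: cells plated at density set by doubling rate, incubated overnight, then exposed to compound at 10 μM for 24 hours. Growth percentage from protein density at end versus start of experiment, relative to initial cell number.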

Assay [4] relates to EKVX. Briefly: Growth inhibition of human EKVX cells assessed as cell growth at 10 uM after 24 hrs by SRB assay relative to control. Type of assay: functional. Conditions: read-out: Activity. The gist of the method:
as §2
Background: In SRB staining, fixed cells bind dye roughly in proportion to their protein.

The subject of assay [5] is NCI-H522. Description: Growth inhibition of human NCI-H522 cells assessed as cell growth at 10 uM after 24 hrs by SRB assay relative to control. The class given is functional. The settings on record: NCI-H522, 24 h, read-out: Activity. The essentials: as §2
Assay [6] concerns NCI-H226. Description: Growth inhibition of human NCI-H226 cells after 24 hrs by SRB assay. The settings on record: NCI-H226, 24 h. Type of assay: functional.
The test system of assay [7] is NCI-H23. Briefly: Growth inhibition of human NCI-H23 cells after 24 hrs by SRB assay. Type of assay: functional. Conditions: NCI-H23, 24 h.
Assay [8] deals with NCI-H522. Description: Growth inhibition of human NCI-H522 cells after 24 hrs by SRB assay. The class given is functional. Conditions: NCI-H522, 24 h.
Assay [9] relates to NCI-H460. Description: Induction of apoptosis in human NCI-H460 cells at 40 uM up to 12 hrs using 10% 2HPbetaCD/water compound formulation by Annexin V-FITC/propidium iodide staining based fluorescence microscopic method. Type of assay: functional, cell-based. The gist of the method:
(§3)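 Annexin V-FITC/propidium iodide staining of H460 cells in 6-well plates. Compound given in 10% (w/v) 2-HPβCD aqueous solution. Imaged at 12, 14, 17 and 20 h with 20× objective as merged transmitted, green and red channels. Controls: 2-HPβCD and cisplatin, 20 h.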

The subject of assay [10] is NCI-H460. Briefly: Induction of apoptosis in human NCI-H460 cells assessed as blebbing at 40 uM after 14 hrs using 10% 2HPbetaCD/water compound formulation by Annexin V-FITC/propidium iodide staining based fluorescence microscopic method. The class given is functional, cell-based. The gist of the method: as §3
The species entered for assay [11] is Bos taurus. Briefly: Binding affinity to calf thymus DNA assessed as increase in viscosity at 10 to 70 uM using 1% DMSO/water compound formulation by Ostwald viscometric method.
The species entered for assay [12] is Bos taurus. Description: Binding affinity to calf thymus DNA assessed as increase in viscosity at 10 to 70 uM using 10% 2HPbetaCD/water compound formulation by Ostwald viscometric method.
For assay [13], the species on record is Bos taurus. Briefly: Inhibition of ethidium bromide binding to calf thymus DNA assessed as at 13.3 uM using 1% DMSO/water compound formulation by spectrofluorometric method.
For assay [14], the species on record is Bos taurus. Description: Inhibition of ethidium bromide binding to calf thymus DNA assessed as at 13.3 uM using 10% 2HPbetaCD/water compound formulation by spectrofluorometric method.
Assay [15] has as its system NCI-H460. Description: Disruption of mitochondrial membrane potential in human NCI-H460 cells at 20 uM up to 30 mins using […] by JC1/DAPI staining based confocal microscopic method. Type of assay: functional, cell-based.
Where [16] appears, read: read-out: LC50 (the source's name).

By IC50 is commonly meant the concentration at which inhibition is half-maximal. Read a low IC50 as greater potency. One may read the GI50 as the concentration giving 50% growth inhibition. Higher therefore signals lower sensitivity of the cells. In general, LC50 refers to the concentration lethal to half of the exposed cells or organisms. The low end stands for a more lethal substance, the high end for a less lethal substance. As a reminder, the TGI is the concentration giving total growth inhibition. Higher therefore signals less potent growth arrest. As to `CCc1n(Cc2ccc3ccccc3c2)cc[n+]1Cc1ccc2ccccc2c1.[Br-]`, the IC50 in [1] worked out at 0.92 µM; in [2] it was 2.63 µM. In addition, the figures for the growth at 10 µM in assay [3], in assay [4] and in assay [5] were 28.5%, 11.9% and -25.4%, respectively. Moreover, the GI50 turned out to be 1.08 µM in assay [6], 0.396 µM in assay [7] and 0.303 µM in assay [8]. This compound also registered an LC50 in [6] of 3.82 µM. For the same compound, the TGI stood at 3.82 µM in assay [6], 2.02 µM in assay [7] and 1.44 µM in [8]. Besides, the values for the CC50 in assay [7] (setting [16]) and in assay [8] (setting [16]) were 2.02 µM and 1.44 µM, respectively. The outcome in assay [9], in assay [11] and in assay [12] was inactive. The result in [10] and in assay [15] was Active. Moreover, the inhibition result in [13] and in assay [14] was “inactive” each time.
